The values below come from ChEMBL document CHEMBL1155379, “Effect of 3'-end capping of aptamer with various 2',4'-bridged nucleotides: Enzymatic post-modification toward a practical use of polyclonal aptamers” (Bioorg Med Chem Lett, 2010).

Data set [1] can be described thus: Chemical stability in presence of 80% (v/v) human serum assessed as intact compound remaining after 8 hrs by PAGE. The settings on record: read-out: Stability. The format is physicochemical. The procedure, abridged:
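Aptamer incubated in 80% v/v human serum at 37 °C for 8 h; intact full-length aptamer remaining quantified.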

Data set [2] can be described thus: Chemical stability in presence of snake venom phosphodiesterase 1 assessed as oligonucleotide degradation after 120 mins by PAGE. The settings on record: 2 h. The format is physicochemical.
The next data set addresses Prothrombin (Homo sapiens, UniProt P00734). The data set can be described thus: Binding affinity to human thrombin after 30 mins by non-equilibrium capillary electrophoresis. In short, it runs like this: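 Capillary electrophoresis of aptamer–thrombin mixtures: aptamer 1 nM with thrombin 4 nM in 20 mM Tris-HCl (1 mM MgCl2) pH 7.4 sample buffer; running buffer 100 mM sodium borate pH 8.35; separation +12 kV, injection 0.5 psi × 7.8 s. Kd derived from binding saturation curves over varied thrombin concentrations.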

SMILES strings stand for the structures.

For the compound `C=C1NC(=O)C(C)=CN1[C@H]1C[C@H](OP(=O)(O)OC[C@H]2O[C@@H](n3cnc4c(=O)[nH]c(N)nc43)[C@H](O)[C@@H]2OP(=O)(O)OC[C@H]2O[C@@H](n3cnc4c(N)ncnc43)[C@H](O)[C@@H]2OP(=O)(O)OC[C@H]2O[C@@H](n3ccc(N)nc3=O)[C@H](O)[C@@H]2OP(=O)(O)OC[C@H]2O[C@@H](n3cc(C)c(=O)[nH]c3=O)C[C@@H]2O)[C@@H](COP(=O)(O)O[C@H]2[C@@H](O)[C@H](n3cnc4c(=O)[nH]c(N)nc43)O[C@@H]2COP(=O)(O)O[C@H]2[C@@H](O)[C@H](n3cnc4c(=O)[nH]c(N)nc43)O[C@@H]2COP(=O)(O)O[C@H]2[C@@H](O)[C@H](n3cnc4c(=O)[nH]c(N)nc43)O[C@@H]2COP(=O)(O)O[C@H]2[C@@H](O)[C@H](n3cnc4c(=O)[nH]c(N)nc43)O[C@@H]2COP(=O)(O)O[C@H]2C[C@H](n3cc(C)c(=O)[nH]c3=O)O[C@@H]2COP(=O)(O)O[C@H]2C[C@H](n3cc(C)c(=O)[nH]c3=O)O[C@@H]2COP(=O)(O)O[C@H]2[C@@H](O)[C@H](n3cnc4c(=O)[nH]c(N)nc43)O[C@@H]2COP(=O)(O)O[C@H]2[C@@H](O)[C@H](n3cnc4c(=O)[nH]c(N)nc43)O[C@@H]2COP(=O)(O)O[C@H]2[C@@H](O)[C@H](n3cnc4c(N)ncnc43)O[C@@H]2COP(=O)(O)O[C@H]2[C@@H](O)[C@H](n3ccc(N)nc3=O)O[C@@H]2COP(=O)(O)O[C@H]2[C@@H](O)[C@H](n3cnc4c(=O)[nH]c(N)nc43)O[C@@H]2COP(=O)(O)O[C@H]2[C@@H](O)[C@H](n3cnc4c(=O)[nH]c(N)nc43)O[C@@H]2COP(=O)(O)O[C@H]2[C@@H](O)[C@H](n3cnc4c(=O)[nH]c(N)nc43)O[C@@H]2COP(=O)(O)O[C@H]2[C@@H](O)[C@H](n3cnc4c(N)ncnc43)O[C@@H]2COP(=O)(O)O[C@H]2C[C@H](n3cc(C)c(=O)[nH]c3=O)O[C@@H]2COP(=O)(O)O[C@H]2[C@@H](O)[C@H](n3cnc4c(=O)[nH]c(N)nc43)O[C@@H]2COP(=O)(O)O[C@H]2[C@@H](O)[C@H](n3cnc4c(=O)[nH]c(N)nc43)O[C@@H]2COP(=O)(O)O[C@H]2C[C@H](n3cc(C)c(=O)[nH]c3=O)O[C@@H]2COP(=O)(O)O[C@H]2[C@@H](O)[C@H](n3cnc4c(=O)[nH]c(N)nc43)O[C@@H]2COP(=O)(O)O[C@H]2[C@@H](O)[C@H](n3ccc(N)nc3=O)O[C@@H]2COP(=O)(O)O[C@H]2[C@@H](O)[C@H](n3ccc(N)nc3=O)O[C@@H]2COP(=O)(O)O[C@H]2C[C@H](n3cc(C)c(=O)[nH]c3=O)O[C@@H]2COP(=O)(O)O[C@H]2[C@@H](O)[C@H](n3cnc4c(=O)[nH]c(N)nc43)O[C@@H]2COP(=O)(O)O[C@H]2[C@@H](O)[C@H](n3cnc4c(N)ncnc43)O[C@@H]2COc2ccc3c(c2)Oc2cc(O)ccc2C32OC(=O)c3ccccc32)O1` (stereo partly specified), the remaining at 8 h in data set [1] was found to be 0%. Besides, the Stability entry in data set [2] is “Unstable”. The compound further displayed a Kd at Prothrombin of 0.25 nM.
The corresponding values for `C=C1NC(=O)C(C)=CN1[C@H]1C[C@H](OP(=O)(O)OC[C@H]2O[C@@H](n3cnc4c(=O)[nH]c(N)nc43)[C@H](O)[C@@H]2OP(=O)(O)OC[C@H]2O[C@@H](n3cnc4c(N)ncnc43)[C@H](O)[C@@H]2OP(=O)(O)OC[C@H]2O[C@@H](n3ccc(N)nc3=O)[C@H](O)[C@@H]2OP(=O)(O)OC[C@H]2O[C@@H](n3cc(C)c(=O)[nH]c3=O)C[C@@H]2OP(=O)(O)OC[C@@]23CNO[C@@H]([C@H](n4cc(C)c(=O)[nH]c4=O)O2)[C@@H]3O)[C@@H](COP(=O)(O)O[C@H]2[C@@H](O)[C@H](n3cnc4c(=O)[nH]c(N)nc43)O[C@@H]2COP(=O)(O)O[C@H]2[C@@H](O)[C@H](n3cnc4c(=O)[nH]c(N)nc43)O[C@@H]2COP(=O)(O)O[C@H]2[C@@H](O)[C@H](n3cnc4c(=O)[nH]c(N)nc43)O[C@@H]2COP(=O)(O)O[C@H]2[C@@H](O)[C@H](n3cnc4c(=O)[nH]c(N)nc43)O[C@@H]2COP(=O)(O)O[C@H]2C[C@H](n3cc(C)c(=O)[nH]c3=O)O[C@@H]2COP(=O)(O)O[C@H]2C[C@H](n3cc(C)c(=O)[nH]c3=O)O[C@@H]2COP(=O)(O)O[C@H]2[C@@H](O)[C@H](n3cnc4c(=O)[nH]c(N)nc43)O[C@@H]2COP(=O)(O)O[C@H]2[C@@H](O)[C@H](n3cnc4c(=O)[nH]c(N)nc43)O[C@@H]2COP(=O)(O)O[C@H]2[C@@H](O)[C@H](n3cnc4c(N)ncnc43)O[C@@H]2COP(=O)(O)O[C@H]2[C@@H](O)[C@H](n3ccc(N)nc3=O)O[C@@H]2COP(=O)(O)O[C@H]2[C@@H](O)[C@H](n3cnc4c(=O)[nH]c(N)nc43)O[C@@H]2COP(=O)(O)O[C@H]2[C@@H](O)[C@H](n3cnc4c(=O)[nH]c(N)nc43)O[C@@H]2COP(=O)(O)O[C@H]2[C@@H](O)[C@H](n3cnc4c(=O)[nH]c(N)nc43)O[C@@H]2COP(=O)(O)O[C@H]2[C@@H](O)[C@H](n3cnc4c(N)ncnc43)O[C@@H]2COP(=O)(O)O[C@H]2C[C@H](n3cc(C)c(=O)[nH]c3=O)O[C@@H]2COP(=O)(O)O[C@H]2[C@@H](O)[C@H](n3cnc4c(=O)[nH]c(N)nc43)O[C@@H]2COP(=O)(O)O[C@H]2[C@@H](O)[C@H](n3cnc4c(=O)[nH]c(N)nc43)O[C@@H]2COP(=O)(O)O[C@H]2C[C@H](n3cc(C)c(=O)[nH]c3=O)O[C@@H]2COP(=O)(O)O[C@H]2[C@@H](O)[C@H](n3cnc4c(=O)[nH]c(N)nc43)O[C@@H]2COP(=O)(O)O[C@H]2[C@@H](O)[C@H](n3ccc(N)nc3=O)O[C@@H]2COP(=O)(O)O[C@H]2[C@@H](O)[C@H](n3ccc(N)nc3=O)O[C@@H]2COP(=O)(O)O[C@H]2C[C@H](n3cc(C)c(=O)[nH]c3=O)O[C@@H]2COP(=O)(O)O[C@H]2[C@@H](O)[C@H](n3cnc4c(=O)[nH]c(N)nc43)O[C@@H]2COP(=O)(O)O[C@H]2[C@@H](O)[C@H](n3cnc4c(N)ncnc43)O[C@@H]2COc2ccc3c(c2)Oc2cc(O)ccc2C32OC(=O)c3ccccc32)O1` (stereo partly specified) are 20%, “Stable” and 0.21 nM.
